Laboratory results taken from ChEMBL document CHEMBL1221298, “InCl3 mediated one-pot multicomponent synthesis, anti-microbial, antioxidant and anticancer evaluation of 3-pyranyl indole derivatives” (Bioorg Med Chem Lett, 2010).
≈ marks a conversion by molar mass, not a printed value. Calls of active or inactive are those of the source. No cut-off for these calls is given here.

Columns and labels:
Assay type in all cases: functional
[1] = Antioxidant activity assessed as ABTS radical scavenging activity at 100 ug/ml
Outline: (§1)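 Test samples at 50, 100, 200 and 400 ug/ml were each mixed with 1 ml of freshly prepared ABTS radical cation solution, adjusted to absorbance 0.7–0.9 at 734 nm. Mixtures reacted 2 h in the dark, then absorbance was read at 734 nm against a blank. Scavenging % was taken as the absorbance decrease relative to ABTS solution without test sample.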

[2] = tested on: Radical scavenging activity; test: Antioxidant activity assessed as DPPH radical scavenging activity at 50 ug/ml
Outline: (§2)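 Each test sample was mixed with 1 ml DPPH in methanol, incubated at 37 °C for 30 min, and read spectrophotometrically at 517 nm with a blank reading. Scavenging % was expressed as the absorbance decrease at 517 nm relative to DPPH solution without test sample.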

[3] = tested on: MCF7; test: Cytotoxicity against human MCF7 cells after 24 hrs by MTT assay; settings: MCF7, 24 h
Outline: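 Exponentially growing cells plated at 10⁴ cells/well and allowed to attach, then exposed to test compounds or doxorubicin (dissolved in 0.1% DMSO, diluted in medium; range 1–100) for 24 h; controls received medium with 0.1% DMSO. MTT (1 mg/ml) added for 4 h at 37 °C, formazan dissolved in DMSO, absorbance read at 540 nm; % cytotoxicity calculated from blank-corrected absorbances versus control.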

[4] = tested on: Staphylococcus aureus; test: microbe, parasite or virus in culture; settings: ATCC 9144, 24 h
[5] = tested on: Staphylococcus aureus; test: microbe, parasite or virus in culture; settings: ATCC 9144, 24 h, read-out: IZ
[6] = Antioxidant activity assessed as ABTS radical scavenging activity at 50 ug/ml; outline: as §1
[7] = tested on: Bacillus cereus; test: microbe, parasite or virus in culture; settings: ATCC 11778, 24 h
[8] = tested on: Escherichia coli; test: microbe, parasite or virus in culture; settings: ATCC 25922, 24 h
[9] = tested on: Klebsiella pneumoniae; test: microbe, parasite or virus in culture; settings: ATCC 11298, 24 h
[10] = tested on: Radical scavenging activity; test: Antioxidant activity assessed as DPPH radical scavenging activity at 400 ug/ml; outline: as §2
[11] = Antioxidant activity assessed as ABTS radical scavenging activity at 200 ug/ml; outline: as §1
[12] = tested on: Radical scavenging activity; test: Antioxidant activity assessed as DPPH radical scavenging activity at 100 ug/ml; outline: as §2
[13] = tested on: Radical scavenging activity; test: Antioxidant activity assessed as DPPH radical scavenging activity; outline: as §2
[14] = tested on: Klebsiella pneumoniae; test: microbe, parasite or virus in culture; settings: ATCC 11298, 24 h, read-out: IZ
[15] = Antioxidant activity assessed as ABTS radical scavenging activity; outline: as §1
[16] = tested on: Radical scavenging activity; test: Antioxidant activity assessed as DPPH radical scavenging activity at 200 ug/ml; outline: as §2
[17] = Antioxidant activity assessed as ABTS radical scavenging activity at 400 ug/ml; outline: as §1
[18] = tested on: Bacillus cereus; test: Antimicrobial activity against Bacillus cereus ATCC 11778 at 100 ug/ml after 24 hrs by paper disk diffusion method; settings: ATCC 11778, 24 h, read-out: IZ
[19] = tested on: Escherichia coli; test: microbe, parasite or virus in culture; settings: ATCC 25922, 24 h, read-out: IZ

SMILES | Activity ([1]; at 100 µg/mL) [%] | Activity ([2]; at 50 µg/mL) [%] | GI50 [3] [µM] | LC50 (concentration killing 50% of cells) [3] [µM] | TGI [3] [µM] | MIC [4] [µg/mL] | zone of inhibition at 100 µg/mL [5] [mm] | Activity ([6]; at 50 µg/mL) [%] | MIC [7] [µg/mL] | MIC [8] [µg/mL] | MIC [9] [µg/mL] | Activity ([10]; at 400 µg/mL) [%] | Activity ([11]; at 200 µg/mL) [%] | Activity ([12]; at 100 µg/mL) [%] | IC50 [13] [µg/mL] | zone of inhibition at 100 µg/mL [14] [mm] | IC50 [15] [µg/mL] | Activity ([16]; at 200 µg/mL) [%] | zone of inhibition at 100 µg/mL [18] [mm] | zone of inhibition at 100 µg/mL [19] [mm] | further results
COc1ccc(C2C(C#N)=C(N)OC(c3c[nH]c4ccccc34)=C2C#N)cc1OC (configuration not stated) | 19.1 | 55.8 | 20.6 | 72.1 | 37.4 | 31.8 (≈ 79.8 µM) | 15 | 14.5 | 25.4 (≈ 63.8 µM) | 26.7 (≈ 67 µM) | 21.2 (≈ 53.2 µM) | 62.9 | 26.1 | 57.9 | < 50 | 17 | 867.28 (≈ 2180 µM) | 59.1 | 16 | 17 | Activity ([17]; at 400 µg/mL): 28.1%
N#CC1=C(N)OC(c2c[nH]c3ccccc23)=C(C#N)C1c1ccc(Br)cc1 (configuration not stated) | 14.6 | 46.7 | 21.8 | > 100 | 48.1 | 21.3 (≈ 51 µM) | 20 | 14.2 | 28 (≈ 67.1 µM) | 25.4 (≈ 60.9 µM) | 26.3 (≈ 63 µM) | 57.8 | 10.6 | 49.7 | 117.8 (≈ 282 µM) | 16 | 947.09 (≈ 2270 µM) | 54.3 | 14 | 15 | Activity ([17]; at 400 µg/mL): 22.7%
N#CC1=C(N)OC(c2c[nH]c3ccccc23)=C(C#N)C1c1ccc(F)cc1 (configuration not stated) | 16.2 | 26.9 | 28 | > 100 | 52.4 | 16.8 (≈ 47.1 µM) | 21 | 8.4 | 20.3 (≈ 57 µM) | 26.2 (≈ 73.5 µM) | 20.1 (≈ 56.4 µM) | 36.5 | 22.4 | 28.9 | 901.11 (≈ 2530 µM) | 17 | 960 (≈ 2690 µM) | 31.4 | 16 | 18 | Activity ([17]; at 400 µg/mL): 26.7%
N#CC1=C(N)OC(c2c[nH]c3ccccc23)=C(C#N)C1c1ccc2ccccc2c1 (configuration not stated) | – | – | 15.5 | 91.5 | 46.6 | 32.4 (≈ 83.4 µM) | 14 | – | 23.3 (≈ 60 µM) | 29.4 (≈ 75.7 µM) | 30.5 (≈ 78.5 µM) | – | – | – | – | 15 | – | – | 15 | 16 | Activity [1]: inactive; Activity [2]: inactive; Activity [6]: inactive; Activity [10]: inactive; Activity [11]: inactive; Activity [12]: inactive; Activity [13]: inactive; Activity [15]: inactive; Activity [16]: inactive; Activity [17]: inactive
N#CC1=C(N)OC(c2c[nH]c3ccccc23)=C(C#N)C1c1ccccc1F (configuration not stated) | – | – | 22.8 | > 100 | 48.2 | 23.4 (≈ 65.7 µM) | 19 | – | 22.6 (≈ 63.4 µM) | 27.4 (≈ 76.9 µM) | 30.2 (≈ 84.7 µM) | – | – | – | – | 15 | – | – | 14 | 15 | Activity [1]: inactive; Activity [2]: inactive; Activity [6]: inactive; Activity [10]: inactive; Activity [11]: inactive; Activity [12]: inactive; Activity [13]: inactive; Activity [15]: inactive; Activity [16]: inactive; Activity [17]: inactive
N#CC1=C(N)OC(c2c[nH]c3ccccc23)=C(C#N)C1c1cccc([N+](=O)[O-])c1 (configuration not stated) | – | – | – | – | – | 24 (≈ 62.6 µM) | 19 | – | 35.4 (≈ 92.3 µM) | 27.5 (≈ 71.7 µM) | 25.5 (≈ 66.5 µM) | – | – | – | – | 15 | – | – | 13 | 16 | Activity [1]: inactive; Activity [2]: inactive; Activity [6]: inactive; Activity [10]: inactive; Activity [11]: inactive; Activity [12]: inactive; Activity [13]: inactive; Activity [15]: inactive; Activity [16]: inactive; Activity [17]: inactive
N#CC1=C(N)OC(c2c[nH]c3ccccc23)=C(C#N)C1c1ccc(Cl)cc1 (configuration not stated) | – | – | – | – | – | 13.4 (≈ 35.9 µM) | 23 | – | 19 (≈ 51 µM) | 21.5 (≈ 57.7 µM) | 17.5 (≈ 46.9 µM) | – | – | – | – | 18 | – | – | 18 | 19 | Activity [1]: inactive; Activity [2]: inactive; Activity [6]: inactive; Activity [10]: inactive; Activity [11]: inactive; Activity [12]: inactive; Activity [13]: inactive; Activity [15]: inactive; Activity [16]: inactive; Activity [17]: inactive
Cc1ccccc1C1C(C#N)=C(N)OC(c2c[nH]c3ccccc23)=C1C#N (configuration not stated) | 17.2 | 25.8 | – | – | – | 25 (≈ 70.9 µM) | 16 | 10.4 | 27.8 (≈ 78.9 µM) | 26 (≈ 73.8 µM) | 27.2 (≈ 77.2 µM) | 32.5 | 21.4 | 27.4 | 1371.65 (≈ 3890 µM) | 15 | > 1000 | 28.3 | 15 | 16 | Activity ([17]; at 400 µg/mL): 25.7%
CN(C)c1ccc(C2C(C#N)=C(N)OC(c3c[nH]c4ccccc34)=C2C#N)cc1 (configuration not stated) | 18.5 | 72.1 | – | – | – | 23.8 (≈ 62.4 µM) | 18 | 14.4 | 25.6 (≈ 67.1 µM) | 26.7 (≈ 70 µM) | 25.2 (≈ 66.1 µM) | 75.7 | 20.5 | 73.1 | < 50 | 16 | 900 (≈ 2360 µM) | 74.6 | 15 | 17 | Activity ([17]; at 400 µg/mL): 26.7%
